Screening data as filed in PubChem.
Hits are enriched below; roughly 2.2% of the tested compounds scored in any of these assays.
HDAC3 inh: blocks human histone deacetylase 3 | O15379 | recombinant HDAC3, fluorogenic peptide/trypsin coupled, fluorescence | inhibition, % at 8.3 µM | hit rate 0.15% among 320,000; in the data active means inhibition above about 26%, passing the limit was not always enough; inconclusive means no clear call, values can overlap the other calls
Target sequence (O15379 whole entry, looked up): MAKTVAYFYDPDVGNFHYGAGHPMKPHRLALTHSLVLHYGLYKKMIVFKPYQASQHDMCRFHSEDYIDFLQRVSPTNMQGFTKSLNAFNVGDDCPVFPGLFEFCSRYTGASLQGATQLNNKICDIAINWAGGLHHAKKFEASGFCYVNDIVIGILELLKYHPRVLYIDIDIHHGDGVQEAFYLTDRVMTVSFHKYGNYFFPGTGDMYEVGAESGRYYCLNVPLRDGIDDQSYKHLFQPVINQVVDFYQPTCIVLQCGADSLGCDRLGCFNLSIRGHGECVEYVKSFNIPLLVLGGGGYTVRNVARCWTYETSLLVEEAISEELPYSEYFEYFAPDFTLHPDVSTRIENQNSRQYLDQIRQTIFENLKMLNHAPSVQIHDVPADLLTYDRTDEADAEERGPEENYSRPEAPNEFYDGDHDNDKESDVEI
T cruzi repl: T. cruzi replication inhibition; T. cruzi beta-gal in NIH3T3, luminescence, 90 h; inhibition, % (no concentration beside the values); hit rate 1.4% among 300,000; AID 1885;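 active means mean inhibition across valid replicates above about 55%, limit read from the data; inconclusive means mean below that limit but half or more replicates reach it; inactive means mean below it, under half of replicates reach it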;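 further: signal also drops with host cell toxicity which is not excluded here; higher percent means less beta-gal luminescence so fewer parasites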
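Material: NIH/3T3 host cells with β-galactosidase reporter T. cruzi; Input: 5,000 host fibroblasts per well; Medium: DMEM, 2% fetal bovine serum; Compound: 50 nL DMSO compound solution per well; Schedule: 3 h host attachment, then at least 90 h co-culture; Detection: luminescent β-galactosidase signal after 60 min lysis.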
AI-2 QS modul: Vibrio harveyi AI-2 quorum sensing modulation; Vibrio harveyi JMH597 AI-2 luminescence/OD600 ratio, 9 h; stronger effect = lower value; strain lacks LuxN and CqsS sensors; 0 = neutral-control median; activity change, % at 7.5 µM; hit rate 0.4% among 300,000; AID 2094; in the data active means activity change below about -75%, passing the limit was not always enough; inconclusive means no clear call, values can overlap the other calls;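 further: luminescence divided by OD600 gain over 9 h not by final OD600 alone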
PolyA inhibitor: yeast polyadenylation inhibition; S. cerevisiae SKY197-pL101 polyadenylation reporter, beta-gal luminescence; efflux-impaired pdr1/pdr3 knockout yeast; score 100 = 6 SD above DMSO; activity score, % at 12 µM; hit rate 0.02% among 300,000; AID 1875;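 active means lowest replicate activity score at least 50, where 100 means six control SD above control mean; inconclusive means lowest score under 50 but half or more replicates reach 50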;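 further: yeast exposed to compound for 9 h at 30 °C; higher score means more reporter readthrough which indicates perturbed polyadenylation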
Efflux pump inh: antifungal efflux pump inhibition, Nile Red retention; S. cerevisiae Candida pump triplex; inhibition, % at 10 µM; hit rate 0.44% among 330,000; AID 485275;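 active means plate passing quality check with inhibition over a set limit, or well fluorescence over plate mean plus 4 SD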;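 further: Nile Red retained in pooled yeast measured as flow cytometry median fluorescence; higher means more Nile Red kept so more efflux inhibition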
Each line names hits and unclear results; the compound was inactive in the other large screens.

Cc1ccc2c(c1)C1CN(C)CCC1N2S(=O)(=O)c1cccc(C(F)(F)F)c1 (stereo not drawn)	none (no result: T cruzi repl, AI-2 QS modul, PolyA inhibitor)
Cn1nc(C(=O)NC2CCCc3ccccc32)ccc1=O (stereo not drawn)	none
CN1CCN(c2ccc(S(=O)(=O)N3CCCCC3)cc2NC(=O)COc2cccc(Cl)c2)CC1	T cruzi repl 66
CCc1ccc(OCC(O)CN2CCC(CN3C(=O)c4cccc5cccc(c45)C3=O)CC2)cc1 (stereo not drawn)	T cruzi repl 56
N#Cc1c(N)n(Cc2ccccc2)c(=O)c2cc([N+](=O)[O-])ccc12	T cruzi repl 57.2
Cn1c(COc2ccccc2O)[n+](C)c2ccccc21	none
COC(=O)C1=CN(C2CCCCC2)C=C(C(=O)OC)C1c1ccc2c(c1)OCO2	T cruzi repl 62
COc1cc(C(=O)NCCCN(C)C)ccc1OCC(=O)Nc1cccc(C(F)(F)F)c1	T cruzi repl 57
Cn1cc(C=O)c2cc(F)ccc21	none
COc1ccc(CN(C)C(=O)c2ccc(NS(=O)(=O)c3ccc(F)cc3)cc2)c(OC)c1OC	none
N/C(=N\OC(=O)COc1ccc(Br)cc1)c1cccnc1	none
CCOC(=O)C1=C(C)n2c(s/c(=C/c3cccc([N+](=O)[O-])c3)c2=O)=NC1c1ccc(O)c(OC)c1 (stereo not drawn)	T cruzi repl 70
CCCC(=O)NC(c1ccc(Cl)cc1)c1ccc2cccnc2c1O (stereo not drawn)	T cruzi repl 65.4
CCOc1ccc2nc(C)cc(Nc3cccc([N+](=O)[O-])c3)c2c1	none
CCOc1ccc(CNCCCSc2ncccn2)cc1	T cruzi repl 54.9
O=C1c2cccc3cccc(c23)C(=O)N1CC1CCN(CC(O)COc2ccc3ccccc3c2)CC1 (stereo not drawn)	T cruzi repl 66
COc1cc2c(cc1OC)CN(C(=O)COc1ccc(C)c(C)c1)CC2	T cruzi repl 55.5
COc1ccc(CN=Cc2[nH]c3ccc(Br)c(Cl)c3c2O)cc1	T cruzi repl 55
O=C(CC1SC(=O)N(c2ccccc2)C1=O)Nc1ccc(Cl)cc1 (stereo not drawn)	HDAC3 inh 45.5
O=C(CCC(=O)OCCCC(F)(F)C(F)(F)F)Nc1ccccc1	none
O=[N+]([O-])c1ccc(Sc2nccn2Cc2ccccc2)c([N+](=O)[O-])c1	T cruzi repl 65
O=C1c2ccccc2C(=O)N1Cc1ccc2c(c1)OCO2	none
CCOc1ccc2nc(NC(=O)CSc3nnnn3C3CCCCC3)sc2c1	T cruzi repl 56
O=C(CC(C(=O)N1CCc2ccccc21)n1ccnc1)NCc1ccccc1 (stereo not drawn)	none
N#Cc1ccccc1CCN1C(=O)c2ccccc2C1=O	none
COc1ccc(S(=O)(=O)N2CCOC23CCN(S(=O)(=O)c2cc(C)ccc2OC)CC3)cc1	none
Cc1ccc(-n2c(CCc3ccccc3)n[nH]c2=S)cc1C	none
CCC(=O)N(CCc1ccccc1)Cc1cc2cc3c(cc2[nH]c1=O)OCO3	none
CC(C)(C)NC(=O)NC(=O)COC(=O)Cc1coc2ccc3ccccc3c12	none
COc1cccc(COc2cc3ccccc3nc2C)c1	AI-2 QS modul -89
Cc1cc2c(c(=O)n1Cc1ccc3c(c1)OCO3)C(c1cccnc1)C(C#N)=C(N)O2 (stereo not drawn)	T cruzi repl 61
Cc1ccc2c(c1)C1CN(C)CCC1N2S(=O)(=O)c1cc(C(F)(F)F)ccc1Cl (stereo not drawn)	none (no result: T cruzi repl, AI-2 QS modul, PolyA inhibitor)
O=C(Nc1ccccc1C(=O)O)c1ccc(Cl)c(S(=O)(=O)N2CCOCC2)c1	none
Cc1ccc(NC(=O)c2sc(N)nc2-c2ccc([N+](=O)[O-])cc2)c(C)c1	T cruzi repl inconclusive
Cc1c(C=O)c(=O)n(-c2ccccc2)n1-c1ccccc1	none
COc1ccc(N2CCN(C(=O)CSc3ncnc4scc(-c5ccc(C)cc5)c34)CC2)cc1	T cruzi repl 76
O=[N+]([O-])c1cccc(-c2nnc(C34CC5CC(CC(C5)C3)C4)o2)c1	none
CCCNC(=O)c1ccccc1NC(=O)c1ccccc1N(C)S(=O)(=O)c1ccc(C)cc1	none (no result: HDAC3 inh, Efflux pump inh)
c1ccc(C[n+]2cccc3c4ccccc4ccc32)cc1	T cruzi repl inconclusive
Cc1nc(C(=O)NC2CC2)sc1C1(C)CC(c2cccc([N+](=O)[O-])c2)=NO1 (stereo not drawn)	none
O=C(Nc1nc2ccccc2n1Cc1ccc(Cl)cc1)c1ccco1	T cruzi repl 76.4
Clc1ccc(CNCCCSc2ncccn2)cc1Cl	T cruzi repl 56.3
COc1ccc(CCC(=O)N2CCCc3ccccc32)cc1	none (no result: AI-2 QS modul)
O=C(CCl)N(c1ccc(Cl)cc1)c1c[nH]c2ccccc12	T cruzi repl 58
N/C(Cc1ccc(Cl)cc1)=N\OC(=O)c1cccc2ccccc12	T cruzi repl 65.1
CCN(CC)CC#CCC(O)(c1ccccc1)C1CCCC1 (stereo not drawn)	T cruzi repl 59
COCCn1c(SCC(=O)NC(=O)NCc2ccccc2)nc2ccccc21	T cruzi repl 55
C=CCc1cc(Cl)ccc1OCCN(C)C	T cruzi repl 56.6
Cc1ccc(Cn2c(N3CCN(C)CC3)nc3c2c(=O)[nH]c(=O)n3C)cc1	none
Cc1nn(C)cc1/C=N\NC(=O)c1ccc2c(c1)c(C)c(C)n2Cc1ccccc1	none
O=C(O)c1cc(-c2ccc(/C=N/Nc3ccc(Cl)cc3)o2)ccc1Cl	none
COc1ccc(NC(=O)c2cccc(S(=O)(=O)NCc3ccco3)c2)c(OC)c1	none (no result: HDAC3 inh)
O=C(CCl)N=c1sccn1Cc1ccc(Cl)cc1Cl	T cruzi repl 99.1
COc1cccc(Nc2nc(NCC3CCCO3)c3ccccc3n2)c1 (stereo not drawn)	T cruzi repl 60
CC1CCN(Cc2c(C(=O)N/N=C/c3cc(Cl)ccc3O)nnn2-c2nonc2N)CC1	T cruzi repl 60.6
CN1Cc2c(N3CCOCC3)nc(SCc3ccccc3)c(C#N)c2CC1(C)C	T cruzi repl 58
OCCN1CCN(c2ncnc3sc(-c4ccccc4)cc23)CC1	T cruzi repl 62.1
CCCCC(=O)NC(c1ccc(N(CC)CC)cc1)c1ccc2cccnc2c1O (stereo not drawn)	T cruzi repl 68
O=C(OCc1cc(=O)n2ccsc2n1)c1ccccc1NCCO	none (no result: T cruzi repl, AI-2 QS modul, PolyA inhibitor)
CC(=O)N/C(=C\c1ccccc1)C(=O)OCc1cccc(S(=O)(=O)N(C)C)c1	none
CCOC(=O)N1CCN(C(=O)CC(C(=O)N2CCc3ccccc32)n2ccnc2)CC1 (stereo not drawn)	T cruzi repl 63.4 (no result: HDAC3 inh)
O=C(C1=C[C@H](c2csc3ccccc23)C[C@H](OCc2ccc(CO)cc2)O1)N1CCN(Cc2ccc3c(c2)OCO3)CC1	T cruzi repl 62
Cc1c(C)n(CCCN(C)C)c2ncnc(NC3CCCCC3)c12	T cruzi repl 55.6
Cc1cccc(C)c1OCc1nc2ccccc2c(=O)n1/N=C/c1c[nH]c2ccccc12	T cruzi repl 69.3
CCn1c2ccc(F)cc2c2nnc(SCCN3CCCCC3)nc21	T cruzi repl 62.8
